Test results published in ChEMBL document CHEMBL1134796, “Indenopyrazoles as novel cyclin dependent kinase (CDK) inhibitors” (J Med Chem, 2001).
pIC50: −log10 of the molar value.

What was measured:
AG1523 = assay: Cytotoxic effect on human AG1523 fibroblast cells; type: functional, cell-based
[1] = molecular target: Cyclin-dependent kinase 2/cyclin E (Homo sapiens, UniProt P24941); assay: Inhibition of Cyclin-dependent kinase 2-cyclin E; type: protein-complex assay
In short: (§1)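 Lysates of insect cells expressing the cdk and its cyclin partner, run in kinase buffer with ³²P-ATP, GST-Rb fusion substrate and the compound at varying concentrations. Reaction stopped with excess EDTA. GST-Rb captured on GSH-Sepharose beads, washed, and counted by scintillation. IC50 is the concentration giving 50% inhibition of kinase activity.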

[2] = molecular target: Cyclin-dependent kinase 4/cyclin D1 (Homo sapiens, UniProt P11802); assay: Inhibition of Cyclin Dependent Kinase 4 cyclin D1; type: protein-complex assay; in short: as §1
HCT-116 = assay: Inhibition of HCT116 cell proliferation; type: functional, cell-based; conditions: Homo sapiens
In short: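 HCT116 cells cultured with compound at increasing concentrations. At selected time points, cells fixed with trichloroacetic acid and stained with sulforhodamine B. Unbound dye washed off, and bound dye extracted for optical density reading.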

[3] = Inhibition of protein kinase A (PKA)
Protein kinase C (PKC) = assay: Inhibition of protein kinase C (PKC); type: protein assay
[4] = molecular target: Tyrosine-protein kinase ABL1 (Homo sapiens, UniProt P00519); assay: Inhibition of c-Abl kinase
Mus musculus [5] = assay: In vivo antitumor activity in mice at 10 mg/kg/day (dosing schedule Q1DX14); type: functional
In short: (§2)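 Female nude mice carrying HCT116 human colon carcinoma xenografts, 1 × 10⁷ cells injected subcutaneously into the inguinal region. Drug given intraperitoneally once daily for 14 days, starting 7 days after cell injection. Tumors excised and weighed on day 15 post-dosing. Growth inhibition index (%) = (1 − mean net tumor weight treated/mean net tumor weight control) × 100.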

Mus musculus [6] = assay: In vivo antitumor activity in mice at 3 mg/kg/day (dosing schedule Q1DX14); type: functional; in short: as §2
Mus musculus [7] = assay: In vivo antitumor activity in mice at 30 mg/kg/day (dosing schedule Q1DX14); type: functional; in short: as §2
Mus musculus [8] = assay: In vivo antitumor activity in mice at 10 mg/kg/day (dosing schedule Q1DX14); 8/8; type: functional
In short: (§3)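 Female nude mice bearing HCT116 human colon carcinoma xenografts (1 × 10⁷ cells/animal, injected s.c. into the inguinal region). Drug was given ip once daily for 14 days, starting 7 days after cell injection. On day 15 after dosing, tumors were excised and weighed. Tumor growth inhibition index (%) = (1 − mean net tumor weight treated/control) × 100. Survivors reflect acute drug toxicity.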

Mus musculus [9] = assay: In vivo antitumor activity in mice at 3 mg/kg/day (dosing schedule Q1DX14); 8/8; type: functional; in short: as §3
Mus musculus [10] = assay: In vivo antitumor activity in mice at 30 mg/kg/day (dosing schedule Q1DX14); 8/8; type: functional; in short: as §3
Mus musculus [11] = assay: In vivo antitumor activity in mice at 7.5 mg/kg/day (dosing schedule Q1DX14); type: functional; in short: as §2
Mus musculus [12] = assay: In vivo antitumor activity in mice at 7.5 mg/kg/day (dosing schedule Q1DX14); 5/8; type: functional; in short: as §3
Mus musculus [13] = assay: In vivo antitumor activity in mice at 1 mg/kg/day (dosing schedule Q1DX14); type: functional; in short: as §2
Mus musculus [14] = assay: In vivo antitumor activity in mice at 1 mg/kg/day (dosing schedule Q1DX14); 8/8; type: functional; in short: as §3

Chain of Cyclin-dependent kinase 4/cyclin D1 (P11802 whole entry): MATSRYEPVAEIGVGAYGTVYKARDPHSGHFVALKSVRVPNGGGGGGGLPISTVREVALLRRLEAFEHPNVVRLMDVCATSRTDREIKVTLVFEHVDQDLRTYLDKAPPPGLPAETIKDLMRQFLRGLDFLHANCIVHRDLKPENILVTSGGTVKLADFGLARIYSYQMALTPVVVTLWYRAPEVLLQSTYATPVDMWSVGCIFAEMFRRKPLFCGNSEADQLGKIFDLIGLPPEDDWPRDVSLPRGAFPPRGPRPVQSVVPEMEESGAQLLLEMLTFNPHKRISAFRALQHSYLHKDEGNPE
Chain of Cyclin-dependent kinase 4/cyclin D1 (P24385 whole entry, further chain): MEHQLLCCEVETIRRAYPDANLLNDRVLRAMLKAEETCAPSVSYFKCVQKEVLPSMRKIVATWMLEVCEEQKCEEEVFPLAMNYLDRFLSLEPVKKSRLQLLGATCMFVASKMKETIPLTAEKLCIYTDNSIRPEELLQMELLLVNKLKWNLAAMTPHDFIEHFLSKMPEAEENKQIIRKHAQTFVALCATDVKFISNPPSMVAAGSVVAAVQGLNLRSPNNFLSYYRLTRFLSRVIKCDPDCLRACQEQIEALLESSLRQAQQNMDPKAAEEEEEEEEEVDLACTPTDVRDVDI
Chain of Tyrosine-protein kinase ABL1 (P00519 whole entry): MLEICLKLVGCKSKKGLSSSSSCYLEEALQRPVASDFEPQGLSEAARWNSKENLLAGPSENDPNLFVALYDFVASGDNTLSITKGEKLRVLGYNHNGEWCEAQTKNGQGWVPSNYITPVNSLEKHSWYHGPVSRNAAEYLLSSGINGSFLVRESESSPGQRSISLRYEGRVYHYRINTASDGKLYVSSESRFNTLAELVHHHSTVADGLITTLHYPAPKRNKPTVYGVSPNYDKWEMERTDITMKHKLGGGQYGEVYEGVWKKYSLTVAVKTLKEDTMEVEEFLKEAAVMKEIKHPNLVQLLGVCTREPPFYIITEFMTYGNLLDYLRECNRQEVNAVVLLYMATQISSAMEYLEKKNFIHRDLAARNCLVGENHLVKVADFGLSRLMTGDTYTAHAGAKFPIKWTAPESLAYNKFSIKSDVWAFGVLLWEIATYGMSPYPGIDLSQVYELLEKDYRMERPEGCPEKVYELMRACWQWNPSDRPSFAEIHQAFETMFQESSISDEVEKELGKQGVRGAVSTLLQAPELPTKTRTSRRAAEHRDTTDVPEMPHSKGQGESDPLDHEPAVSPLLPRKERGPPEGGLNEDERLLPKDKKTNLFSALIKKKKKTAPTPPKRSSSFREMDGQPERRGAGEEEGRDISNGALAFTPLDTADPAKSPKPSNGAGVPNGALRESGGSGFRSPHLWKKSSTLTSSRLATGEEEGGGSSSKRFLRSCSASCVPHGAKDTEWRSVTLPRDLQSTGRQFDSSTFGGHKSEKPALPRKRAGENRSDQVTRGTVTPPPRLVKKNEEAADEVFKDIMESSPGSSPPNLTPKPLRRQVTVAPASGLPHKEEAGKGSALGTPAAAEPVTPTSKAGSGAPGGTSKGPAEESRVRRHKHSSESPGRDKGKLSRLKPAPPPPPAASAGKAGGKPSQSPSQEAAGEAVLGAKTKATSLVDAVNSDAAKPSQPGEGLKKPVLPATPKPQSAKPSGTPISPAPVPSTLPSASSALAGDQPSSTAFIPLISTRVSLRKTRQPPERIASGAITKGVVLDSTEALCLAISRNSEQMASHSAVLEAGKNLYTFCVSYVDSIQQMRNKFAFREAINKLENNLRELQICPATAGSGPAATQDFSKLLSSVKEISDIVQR

For `COc1ccc(-c2[nH]nc3c2C(=O)c2c(NC(=O)Cc4ccc(N)cc4)cccc2-3)cc1`, the pIC50 (AG1523) was under 4.62, the pIC50 [1] was 7.42 and the pIC50 [2] was 6.32. It also gave a pIC50 (HCT-116) of 6.40.
For `COc1ccc(-c2[nH]nc3c2C(=O)c2c(NC(=O)c4ccccc4)cccc2-3)cc1`, the pIC50 [1] was 4.39 and the pIC50 [2] was under 3.60.
Molecule `COc1ccc(-c2[nH]nc3c2C(=O)c2c(NC(=O)C(C)(C)C)cccc2-3)cc1` has a pIC50 [1] of 5.68, a pIC50 [2] of 4.35 and a pIC50 (HCT-116) of 5.12.
`COc1ccc(-c2[nH]nc3c2C(=O)c2c(NC(=O)C(C)C)cccc2-3)cc1` gave a pIC50 (AG1523) of under 4.55, a pIC50 [1] of 5.85 and a pIC50 [2] of 4.46. The pIC50 (HCT-116) was 5.54.
`COc1ccc(-c2[nH]nc3c2C(=O)c2ccccc2-3)cc1` gave a pIC50 [1] of 4.59, a pIC50 [2] of 4.35 and a pIC50 [3] of 3.62. The IC50 (Protein kinase C (PKC)) was over 725000 nM and the pIC50 [4] was under 3.14.
For `COc1ccc(-c2[nH]nc3c2C(=O)c2c(NC=O)cccc2-3)cc1`, the pIC50 (AG1523) was under 4.20, the pIC50 [1] was 7.10 and the pIC50 [2] was 6.70. The pIC50 (HCT-116) was 6.16, the Tumor weight (Mus musculus [5]) was 871 mg and the inhibition in vivo at 10 mg/kg/day (Mus musculus [5]) was 19%. It also gave a Tumor weight (Mus musculus [6]) of 1171 mg, an inhibition in vivo at 3 mg/kg/day (Mus musculus [6]) of 0% and a Tumor weight (Mus musculus [7]) of 608 mg. For the same molecule, the inhibition in vivo at 30 mg/kg/day (Mus musculus [7]) was 43%, the No. survived (Mus musculus [8]) was 8 and the No. survived (Mus musculus [9]) was 8. For the same molecule, the No. survived (Mus musculus [10]) was 8.
`COc1ccc(-c2[nH]nc3c2C(=O)c2c(NC(C)=O)cccc2-3)cc1` gave a pIC50 [1] of 6.57, a pIC50 [2] of 6.35 and a pIC50 (HCT-116) of 5.57.
In the case of `CN1CCC(c2c(O)cc(O)c3c(=O)cc(-c4ccccc4Cl)oc23)[C@@H](O)C1` (mixture of isomers), the Tumor weight (Mus musculus [11]) was 538 mg, the inhibition in vivo at 7.5 mg/kg/day (Mus musculus [11]) was 50% and the No. survived (Mus musculus [12]) was 5.
Molecule `CO[C@@]12[C@H](COC(N)=O)C3=C(C(=O)C(C)=C(N)C3=O)N1C[C@@H]1N[C@@H]12` [MITOMYCIN] has a Tumor weight (Mus musculus [13]) of 455 mg, an inhibition in vivo at 1 mg/kg/day (Mus musculus [13]) of 58% and a No. survived (Mus musculus [14]) of 8.
